Reference: ChEMBL document CHEMBL1137633, “2,N6-disubstituted adenosine analogs with antitrypanosomal and antimalarial activities” (Antimicrob Agents Chemother, 2007)
Calls of active or inactive are those of the source. No cut-off for these calls is given here.

Legend:
[1] = Inhibition of Trypanosoma brucei brucei 427 P2 transporter-mediated [3H]adenosine uptake by fluid scintillation counting in presence of 100 uM inosine
[2] = test system: Trypanosoma brucei brucei; experiment: Inhibition of Trypanosoma brucei brucei 427 P1 transporter-mediated [3H]adenosine uptake by fluid scintillation counting in presence of 100 uM adenine
Trypanosoma cruzi = experiment: Trypanocidal activity against Trypanosoma cruzi Tulahuen C4 trypomastigotes infected in mouse macrophage by reporter dye assay; format: functional, organism-based
[3] = test system: Trypanosoma brucei rhodesiense; experiment: Trypanocidal activity against Trypanosoma brucei rhodesiense STIB 900 […] by reporter dye assay; format: functional, organism-based
Plasmodium falciparum = experiment: Antiplasmodial activity against chloroquine and pyrimethamine-resistant Plasmodium falciparum K1 […] by reporter dye assay; format: functional, organism-based
Leishmania donovani = experiment: Antileishmanial activity against Leishmania donovani MHOMET-67/L82 amastigotes infected in mouse macrophage by reporter dye assay; format: functional, organism-based
[4] = Cytotoxicity against HEK293T cells after 16 hrs by alamar blue staining; format: cell-based; conditions: Homo sapiens, HEK-293T
Outline: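 HEK 293T cells were seeded at 3×10^4/well in DMEM with 10% newborn bovine serum, 2 mM L-glutamax and 1% penicillin-streptomycin, and left to adhere for 3 h at 37°C under 5% CO2. Medium with serial drug dilutions (500 to 0.24 μM in the added medium) was then given for 16 h. Resazurin followed for a further 24 h, read by fluorescence (ex 530/em 590 nm). IC50 values came from ≥3 independent experiments.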

L6 = experiment: Cytotoxicity against rat L6 cells; format: cell-based
Leishmania mexicana = experiment: Antiprotozoal activity against axenic Leishmania mexicana amastigotes by alamar blue fluorescent dye assay; format: functional, organism-based
[5] = test system: Trypanosoma brucei brucei; experiment: Trypanocidal activity against Trypanosoma brucei brucei s427 by alamar blue fluorescent dye assay; format: functional; conditions: read-out: ED50 (the source's name)
Leishmania major [6] = experiment: Leishmanicidal activity against Leishmania major promastigotes by alamar blue fluorescent dye assay; format: functional; conditions: read-out: ED50 (the source's name)
Leishmania major [7] = experiment: Leishmanistatic activity against Leishmania major promastigotes by alamar blue fluorescent dye assay; format: functional; conditions: read-out: ED50 (the source's name)
[8] = test system: Trypanosoma brucei brucei; experiment: Trypanostatic activity against Trypanosoma brucei brucei s427 by alamar blue fluorescent dye assay; format: functional; conditions: read-out: ED50 (the source's name)
Leishmania major [9] = experiment: Biphasic antileishmanial activity against Leishmania major promastigotes by alamar blue fluorescent dye assay; format: functional, organism-based
[10] = Inhibition of [3H]hypoxanthine uptake at Trypanosoma brucei brucei 427 H2 transporter expressed in human erythrocytes by fluid scintillation counting; format: cell-based
[11] = test system: Trypanosoma brucei brucei; experiment: Biphasic antitrypanosomal activity against Trypanosoma brucei brucei s427 by alamar blue fluorescent dye assay; format: functional, organism-based

Row | SMILES | IC50 (Trypanosoma cruzi) | IC50 [3] | IC50 (Plasmodium falciparum) | IC50 (Leishmania donovani) | also measured
1 | Nc1ncnc2c1ncn2[C@H]1C[C@H](O)[C@@H](CO)O1 [DEOXYADENOSINE] | – | – | – | – | Ki [1]: 0.23 µM; inhibition [2]: inactive
2 | OC[C@H]1O[C@@H](n2cnc3c(NCCC(c4ccccc4)c4ccccc4)nc(NCCc4cnc[nH]4)nc32)[C@H](O)[C@@H]1O | < 30 µM | 71.5 µM | 8.17 µM | < 30 µM | –
3 | OC[C@H]1O[C@@H](n2cnc3c(NC4CCCC4)nc(NC4CCCCCC4)nc32)[C@H](O)[C@@H]1O | – | 3.06 µM | 6.79 µM | – | IC50 [4]: 167 µM
4 | Nc1nc(N)nc(Nc2ccc([As]3SCC(CO)S3)cc2)n1 (centres undefined) [MELARSOPROL] | < 30 µM | 0.0056 µM | – | < 30 µM | –
5 | OC[C@H]1O[C@@H](n2cnc3c(Nc4ccccc4)nc(NCCC4CNc5ccccc54)nc32)[C@H](O)[C@@H]1O (some centres undefined) | < 30 µM | 18.8 µM | 5.55 µM | < 30 µM | IC50 (L6): 13.2 µM
6 | C[C@@H]1CC[C@H]2[C@@H](C)C(=O)O[C@@H]3O[C@@]4(C)CC[C@@H]1[C@]32OO4 [ARTEMISININ] | – | – | 0.2 µM | – | –
7 | OC[C@H]1O[C@@H](n2cnc3c(Nc4ccccc4)nc(NC4CCCC4)nc32)[C@H](O)[C@@H]1O | < 30 µM | 2.06 µM | 6.06 µM | < 30 µM | IC50 (L6): 36.3 µM
8 | OC[C@H]1O[C@@H](n2cnc3c(NC4CCCCC4)nc(NC4CCCCC4)nc32)[C@H](O)[C@@H]1O | – | 7.26 µM | 9.62 µM | – | –
9 | OC[C@H]1O[C@@H](n2cnc3c(NC4CCCC4)nc(NC4CCCC4)nc32)[C@H](O)[C@@H]1O | – | 0.4 µM | > 10 µM | – | IC50 (Leishmania mexicana): 9.01 µM; EC50 [5]: 15.7 µM; IC50 [4]: > 500 µM; EC50 (Leishmania major [6]): 9.07 µM; Ki [1]: 20 µM; EC50 (Leishmania major [7]): 0.01 µM; inhibition [2]: inactive; IC50 (L6): 97.3 µM; EC50 [8]: 0.166 µM
10 | N=C(N)c1ccc(OCCCCCOc2ccc(C(=N)N)cc2)cc1 [PENTAMIDINE] | – | – | – | – | IC50 (Leishmania major [9]): 3.52 µM
11 | OC[C@H]1O[C@@H](n2cnc3c(NCc4cccc5ccccc45)nc(NCCC(c4ccccc4)c4ccccc4)nc32)[C@H](O)[C@@H]1O | – | 24.1 µM | 1.76 µM | – | –
12 | OC[C@H]1O[C@@H](n2cnc3c(NC4CC4)nc(NC4CC4)nc32)[C@H](O)[C@@H]1O | – | 172 µM | > 10 µM | – | –
13 | OC[C@H]1O[C@@H](n2cnc3c(NC4CCCCC4)nc(NC4CCCC4)nc32)[C@H](O)[C@@H]1O | – | 0.71 µM | > 10 µM | – | IC50 [4]: > 500 µM
14 | OC[C@H]1O[C@@H](n2cnc3c(NCCC4CNc5ccccc54)nc(NCCC4CNc5ccccc54)nc32)[C@H](O)[C@@H]1O (some centres undefined) | – | 26.5 µM | 2.46 µM | – | –
15 | OC[C@H]1O[C@@H](n2cnc3c(NC4CCCC4)nc(NCCc4cnc[nH]4)nc32)[C@H](O)[C@@H]1O | < 30 µM | 37.8 µM | > 10 µM | < 30 µM | –
16 | OC[C@H]1O[C@@H](n2cnc3c(NC45CC6CC(CC(C6)C4)C5)nc(N4CCCC4)nc32)[C@H](O)[C@@H]1O | – | 34.1 µM | 6.2 µM | – | –
17 | COc1nc(NCc2cccc(I)c2)c2ncn([C@@H]3O[C@H](CO)[C@@H](O)[C@H]3O)c2n1 | < 30 µM | 26.7 µM | > 10 µM | < 30 µM | –
18 | COc1nc(Nc2ccccc2)c2ncn([C@@H]3O[C@H](CO)[C@@H](O)[C@H]3O)c2n1 | < 30 µM | 83.3 µM | > 10 µM | < 30 µM | –
19 | OC[C@H]1O[C@@H](n2cnc3c(NC4CCCC4)nc(NC4CC4)nc32)[C@H](O)[C@@H]1O | – | 1.43 µM | > 10 µM | – | IC50 [4]: > 500 µM
20 | COc1nc(NCCC(c2ccccc2)c2ccccc2)c2ncn([C@@H]3O[C@H](CO)[C@@H](O)[C@H]3O)c2n1 | < 30 µM | 36 µM | > 10 µM | < 30 µM | –
21 | OC[C@H]1O[C@@H](n2cnc3c(N4CCCCC4)nc(NC4CCCC4)nc32)[C@H](O)[C@@H]1O | – | 11.2 µM | > 10 µM | – | –
22 | OC[C@H]1O[C@@H](n2cnc3c(NC4CC4)nc(NC4CCCC4)nc32)[C@H](O)[C@@H]1O | – | 1.84 µM | > 10 µM | – | IC50 [4]: > 500 µM
23 | OC[C@H]1O[C@@H](n2cnc3c(Nc4ccccc4)nc(NCCOCc4ccccc4)nc32)[C@H](O)[C@@H]1O | < 30 µM | 8.43 µM | 7.38 µM | < 30 µM | IC50 (L6): 53.8 µM

Row | SMILES | IC50 (Trypanosoma cruzi) | IC50 [3] | IC50 (Plasmodium falciparum) | IC50 (Leishmania donovani) | also measured
24 | OC[C@H]1O[C@@H](n2cnc3c(NCc4cccc(I)c4)nc(NC4CCCC4)nc32)[C@H](O)[C@@H]1O | < 30 µM | 5.44 µM | > 10 µM | < 30 µM | IC50 (L6): 51.7 µM
25 | OC[C@H]1O[C@@H](n2cnc3c(NCc4cccc(I)c4)nc(NCCOCc4ccccc4)nc32)[C@H](O)[C@@H]1O | < 30 µM | 27 µM | > 10 µM | < 30 µM | –
26 | OC[C@H]1O[C@@H](n2cnc3c(NCCC(c4ccccc4)c4ccccc4)nc(NCCOCc4ccccc4)nc32)[C@H](O)[C@@H]1O | < 30 µM | 27.7 µM | 3.06 µM | < 30 µM | –
27 | OC[C@H]1O[C@@H](n2cnc3c(NCc4cccc(I)c4)nc(NCCc4cnc[nH]4)nc32)[C@H](O)[C@@H]1O | < 30 µM | 42.9 µM | > 10 µM | < 30 µM | –
28 | OC[C@H]1O[C@@H](n2cnc3c(NC4CCCC4)nc(NCCOCc4ccccc4)nc32)[C@H](O)[C@@H]1O | < 30 µM | 4.19 µM | > 10 µM | < 30 µM | IC50 (L6): 78.8 µM
29 | OC[C@H]1O[C@@H](n2cnc3c(Nc4ccccc4)nc(NCCc4cnc[nH]4)nc32)[C@H](O)[C@@H]1O | < 30 µM | 76.3 µM | > 10 µM | < 30 µM | –
30 | CCN(CC)CCCC(C)Nc1ccnc2cc(Cl)ccc12 (centres undefined) [CHLOROQUINE] | < 30 µM | – | – | < 30 µM | –
31 | OC[C@H]1O[C@@H](n2cnc3c(NC4CCCCCC4)nc(NC4CCCCCC4)nc32)[C@H](O)[C@@H]1O | – | 29.8 µM | 4.91 µM | – | –
32 | OC(c1cc(C(F)(F)F)nc2c(C(F)(F)F)cccc12)C1CCCCN1 (centres undefined) [MEFLOQUINE] | < 30 µM | – | – | < 30 µM | IC50 (L6): 4.76 µM
33 | OC[C@H]1O[C@@H](n2cnc3c(NCc4cccc(I)c4)nc(NCCC4CNc5ccccc54)nc32)[C@H](O)[C@@H]1O (some centres undefined) | < 30 µM | 20 µM | > 10 µM | < 30 µM | –
34 | OC[C@H]1O[C@@H](n2cnc3c(NC4CCCCCC4)nc(NC4CCCC4)nc32)[C@H](O)[C@@H]1O | – | 0.71 µM | 8.95 µM | – | IC50 [4]: > 500 µM
35 | OC[C@H]1O[C@@H](n2cnc3c(NCCC(c4ccccc4)c4ccccc4)nc(NCCC4CNc5ccccc54)nc32)[C@H](O)[C@@H]1O (some centres undefined) | < 30 µM | 25.1 µM | 1.83 µM | < 30 µM | –
36 | c1nc2nc(NC3CCCC3)nc(NC3CCCC3)c2[nH]1 | – | – | – | – | IC50 (Leishmania mexicana): 15.2 µM; EC50 [5]: 23.4 µM; EC50 (Leishmania major [6]): 15.1 µM; EC50 (Leishmania major [7]): 0.015 µM; EC50 [8]: 0.026 µM; Ki [10]: 33.4 µM
37 | OC[C@H]1O[C@@H](n2cnc3c(NCCC(c4ccccc4)c4ccccc4)nc(NCc4cccc5ccccc45)nc32)[C@H](O)[C@@H]1O | – | 17.3 µM | 1.56 µM | – | –
38 | OC[C@H]1O[C@@H](n2cnc3c(N4CCCCC4)nc(N4CCCCC4)nc32)[C@H](O)[C@@H]1O | – | 87.2 µM | > 10 µM | – | –
39 | CCCCNc1nc(NC2CCCC2)nc2c1ncn2[C@@H]1O[C@H](CO)[C@@H](O)[C@H]1O | – | 0.64 µM | > 10 µM | – | IC50 [4]: > 500 µM; Ki [1]: 9 µM; inhibition [2]: inactive
40 | OC[C@H]1O[C@@H](n2cnc3c(NC4CCCC4)nc(NCCC4CNc5ccccc54)nc32)[C@H](O)[C@@H]1O (some centres undefined) | < 30 µM | 20.8 µM | > 10 µM | < 30 µM | IC50 (L6): 48.4 µM
41 | OC[C@H]1O[C@@H](n2cnc3c(NCCC(c4ccccc4)c4ccccc4)nc(NC4CCCC4)nc32)[C@H](O)[C@@H]1O | < 30 µM | 8 µM | 3.28 µM | < 30 µM | –
42 | OC[C@H]1O[C@@H](n2cnc3c(NC4CCCC4)nc(NC4CCCCC4)nc32)[C@H](O)[C@@H]1O | – | 0.49 µM | 9.05 µM | – | IC50 [4]: 228 µM
43 | COc1nc(NC2CCCC2)c2ncn([C@@H]3O[C@H](CO)[C@@H](O)[C@H]3O)c2n1 | < 30 µM | 32.9 µM | > 10 µM | < 30 µM | IC50 (L6): 51.6 µM
44 | N=C(N)c1ccc(/N=N/Nc2ccc(C(=N)N)cc2)cc1 [DIMINAZENE] | – | – | – | – | IC50 [11]: 0.107 µM
45 | CCCNc1nc(NCCc2ccccc2)c2ncn([C@@H]3O[C@H](CO)[C@@H](O)[C@H]3O)c2n1 | < 30 µM | 14.2 µM | > 10 µM | < 30 µM | IC50 (L6): > 200 µM
46 | CCCCCNc1nc(NCCCCC)c2ncn([C@@H]3O[C@H](CO)[C@@H](O)[C@H]3O)c2n1 | < 30 µM | 6.47 µM | > 10 µM | < 30 µM | IC50 (L6): > 200 µM
